Assay [1] addresses T1, Retinoic acid receptor beta (Homo sapiens, UniProt P10826).
T1 sequence (P10826 whole entry): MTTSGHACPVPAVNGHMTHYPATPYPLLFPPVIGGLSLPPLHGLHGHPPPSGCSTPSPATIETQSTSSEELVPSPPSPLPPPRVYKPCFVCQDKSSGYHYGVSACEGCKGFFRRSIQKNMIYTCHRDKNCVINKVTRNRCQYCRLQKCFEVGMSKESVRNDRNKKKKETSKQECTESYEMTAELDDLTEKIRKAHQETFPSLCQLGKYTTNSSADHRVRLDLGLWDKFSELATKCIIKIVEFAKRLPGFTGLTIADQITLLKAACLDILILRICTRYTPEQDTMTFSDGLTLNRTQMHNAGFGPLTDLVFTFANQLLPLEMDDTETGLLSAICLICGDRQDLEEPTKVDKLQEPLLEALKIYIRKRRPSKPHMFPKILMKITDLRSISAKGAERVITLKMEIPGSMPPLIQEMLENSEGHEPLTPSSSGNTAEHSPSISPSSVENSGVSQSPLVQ
Put plainly: Inhibition of [3H]ATRA binding to Retinoic acid receptor RAR beta. In short, it runs like this:
(§1)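 Receptors expressed recombinantly in a baculovirus system. Binding was measured by competition against 5 nM [3H]-all-trans-RA. Ki was calculated by the Cheng–Prusoff method.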

The target in assay [2] is T2, Retinoic acid receptor gamma (Homo sapiens, UniProt P13631).
T2 sequence (P13631 whole entry): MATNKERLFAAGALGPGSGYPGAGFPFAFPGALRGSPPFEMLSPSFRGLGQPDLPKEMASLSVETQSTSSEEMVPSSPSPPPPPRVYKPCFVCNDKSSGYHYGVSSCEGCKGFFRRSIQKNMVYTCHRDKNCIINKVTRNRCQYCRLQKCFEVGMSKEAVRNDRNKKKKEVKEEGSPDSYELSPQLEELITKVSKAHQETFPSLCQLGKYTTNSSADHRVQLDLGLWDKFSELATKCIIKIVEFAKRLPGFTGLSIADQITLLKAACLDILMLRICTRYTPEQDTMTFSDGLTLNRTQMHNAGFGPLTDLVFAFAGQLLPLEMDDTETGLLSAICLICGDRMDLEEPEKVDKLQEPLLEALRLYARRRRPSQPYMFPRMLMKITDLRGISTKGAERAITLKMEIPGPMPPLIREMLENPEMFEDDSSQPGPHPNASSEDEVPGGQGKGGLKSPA
Kind of assay: Transcriptional activation of Retinoic acid receptor RAR gamma. In short, it runs like this: (§2)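 CV-1 cells were transiently cotransfected with the receptor expression vector, a ΔMTV-TREp-Luc reporter and an RSV-β-Gal internal control, then incubated with compound (log dilutions, 1 x 10^-12 to 1 x 10^-5 M). Luciferase was normalized by β-galactosidase. Response is % of the all-trans-RA maximum, giving EC50. Three experiments, triplicates at each concentration.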

Assay [3] has as its target T3, Retinoic acid receptor RXR-beta (Homo sapiens, UniProt P28702).
T3 sequence (P28702 whole entry): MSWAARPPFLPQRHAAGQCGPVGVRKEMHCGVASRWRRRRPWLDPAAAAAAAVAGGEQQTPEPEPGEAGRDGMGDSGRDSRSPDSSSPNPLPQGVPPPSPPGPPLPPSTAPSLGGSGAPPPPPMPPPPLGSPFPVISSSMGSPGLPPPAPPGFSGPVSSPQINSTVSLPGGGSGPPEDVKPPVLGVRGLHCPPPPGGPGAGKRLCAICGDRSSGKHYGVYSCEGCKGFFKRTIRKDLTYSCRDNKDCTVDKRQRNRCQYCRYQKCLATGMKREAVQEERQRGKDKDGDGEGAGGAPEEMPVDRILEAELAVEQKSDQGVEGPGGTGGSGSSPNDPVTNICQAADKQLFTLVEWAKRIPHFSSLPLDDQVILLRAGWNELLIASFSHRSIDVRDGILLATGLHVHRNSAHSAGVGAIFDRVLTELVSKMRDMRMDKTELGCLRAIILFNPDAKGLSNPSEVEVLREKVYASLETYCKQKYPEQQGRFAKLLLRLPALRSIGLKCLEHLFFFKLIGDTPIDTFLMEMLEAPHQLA
Put plainly: Inhibition of [3H]-Targretin binding to Retinoid X receptor RXR beta. In a few lines: (§3)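 Recombinant receptors were expressed in a baculovirus system. Test ligands competed with [3H]Targretin (LGD1069) for binding. Ki values were derived by the Cheng–Prusoff method.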

The target of assay [4] is T2, Retinoic acid receptor gamma. Put plainly: Inhibition of [3H]ATRA binding to Retinoic acid receptor RAR gamma. In a few lines: as §1
Assay [5] concerns the target T4, Retinoic acid receptor alpha (Homo sapiens, UniProt P10276).
T4 sequence (P10276 whole entry): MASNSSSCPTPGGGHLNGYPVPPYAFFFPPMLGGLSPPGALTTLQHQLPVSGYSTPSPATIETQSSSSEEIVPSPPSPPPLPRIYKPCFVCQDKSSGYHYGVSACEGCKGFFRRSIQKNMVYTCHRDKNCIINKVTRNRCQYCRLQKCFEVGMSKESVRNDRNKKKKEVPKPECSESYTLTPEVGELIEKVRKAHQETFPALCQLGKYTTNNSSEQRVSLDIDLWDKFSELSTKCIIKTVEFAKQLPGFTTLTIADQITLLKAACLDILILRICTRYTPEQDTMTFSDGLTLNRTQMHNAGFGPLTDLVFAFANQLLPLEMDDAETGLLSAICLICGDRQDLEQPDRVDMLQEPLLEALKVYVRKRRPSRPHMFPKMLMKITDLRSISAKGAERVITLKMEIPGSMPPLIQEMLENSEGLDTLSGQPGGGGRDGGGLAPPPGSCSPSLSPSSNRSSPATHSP
Put plainly: Inhibition of [3H]ATRA binding to Retinoic acid receptor RAR alpha. In a few lines:
as §1

Assay [6] concerns the target T5, Retinoic acid receptor RXR-gamma (Homo sapiens, UniProt P48443).
T5 sequence (P48443 whole entry): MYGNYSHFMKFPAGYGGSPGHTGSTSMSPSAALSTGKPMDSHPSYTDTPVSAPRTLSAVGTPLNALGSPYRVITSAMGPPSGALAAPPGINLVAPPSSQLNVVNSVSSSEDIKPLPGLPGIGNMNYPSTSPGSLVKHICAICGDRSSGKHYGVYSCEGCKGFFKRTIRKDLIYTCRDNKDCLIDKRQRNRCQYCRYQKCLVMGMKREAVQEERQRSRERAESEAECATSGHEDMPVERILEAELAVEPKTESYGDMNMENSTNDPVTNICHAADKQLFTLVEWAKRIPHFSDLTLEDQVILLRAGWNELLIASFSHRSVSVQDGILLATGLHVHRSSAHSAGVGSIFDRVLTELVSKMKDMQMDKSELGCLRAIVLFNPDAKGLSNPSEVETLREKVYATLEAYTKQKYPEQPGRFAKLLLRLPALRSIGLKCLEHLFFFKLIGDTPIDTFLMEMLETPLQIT
Put plainly: Transcriptional activation of Retinoid X receptor RXR gamma. In short, it runs like this: (§4)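 In transiently cotransfected CV-1 cells, the receptor vector was paired with a reporter (RXRβ: CPRE-tk-Luc; RXRγ: CRBPII-tk-Luc) plus an RSV-β-Gal internal control. Compound was tested at 1 x 10^-12 to 1 x 10^-5 M in log dilutions. Luciferase was corrected by β-galactosidase and expressed as % of the 9-cis-RA maximum to give EC50. Three experiments, triplicate points.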

For assay [7], the target named is T3, Retinoic acid receptor RXR-beta. Put plainly: Transcriptional activation of Retinoid X receptor RXR beta. In short, it runs like this: as §4
For assay [8], the target named is T6, Retinoic acid receptor RXR-alpha (Homo sapiens, UniProt P19793).
T6 sequence (P19793 whole entry): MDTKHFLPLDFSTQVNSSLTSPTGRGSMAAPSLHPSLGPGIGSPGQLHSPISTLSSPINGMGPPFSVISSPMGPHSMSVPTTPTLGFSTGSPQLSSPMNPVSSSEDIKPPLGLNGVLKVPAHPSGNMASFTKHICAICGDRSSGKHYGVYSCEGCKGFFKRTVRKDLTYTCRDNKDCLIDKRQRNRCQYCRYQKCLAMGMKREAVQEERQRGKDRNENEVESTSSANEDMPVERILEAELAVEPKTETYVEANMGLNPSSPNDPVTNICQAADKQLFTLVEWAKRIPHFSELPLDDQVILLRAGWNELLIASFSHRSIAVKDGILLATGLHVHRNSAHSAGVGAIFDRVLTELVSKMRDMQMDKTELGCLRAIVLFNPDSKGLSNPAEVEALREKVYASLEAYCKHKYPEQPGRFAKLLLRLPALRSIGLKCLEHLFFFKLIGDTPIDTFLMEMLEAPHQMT
Kind of assay: Transcriptional ativation of Retinoid X receptor RXR alpha.

The target of assay [9] is T5, Retinoic acid receptor RXR-gamma. Kind of assay: Inhibition of [3H]targretin binding to Retinoid X receptor RXR gamma. In short, it runs like this: as §3
The target in assay [10] is T6, Retinoic acid receptor RXR-alpha. Put plainly: Inhibition of [3H]targretin binding to Retinoid X receptor RXR alpha.
The target in assay [11] is T1, Retinoic acid receptor beta. Put plainly: Transcriptional activation of Retinoic acid receptor RAR beta. In short, it runs like this:
as §2

Assay [12] addresses T4, Retinoic acid receptor alpha. Put plainly: Transcriptional activation of Retinoic acid receptor RAR alpha. In short, it runs like this: as §2

These results are taken from ChEMBL document CHEMBL1129272, “Identification of the first retinoid X, receptor homodimer antagonist” (J Med Chem, 1996).

Each structure is given as a SMILES string. pEC50, pKi: −log10 of the molar value.

By pKi is commonly meant −log10 of the Ki, conventionally taken in molar units. A higher pKi goes with a low Ki. Broadly, the pEC50 is the negative decadic logarithm of the EC50, by convention in mol/L. Consider `CCCOc1cc2c(cc1\C(C)=C/C=C/C(C)=C/C(=O)O)C(C)(C)CCC2(C)C`, for which the pKi in assay [1] was 5.59; in assay [3], 8.05; in assay [4], 5.22; in assay [5], 5.75. Moreover, the negative-log EC50 (pEC50) in assay [2] was 6.72.
In the case of `CCOc1cc2c(cc1\C(C)=C/C=C/C(C)=C/C(=O)O)C(C)(C)CCC2(C)C`, the negative-log EC50 (pEC50) is 8.15 in assay [6]; 8.05 in assay [7]; 6.92 in assay [2]; 8.10 in assay [8]; 7.51 in assay [11]. Further, the pKi is 5.51 in assay [1]; 7.92 in assay [3]; 7.77 in [9]; 8.40 in assay [10]; 5.38 in assay [4]; 5.59 in [5].
As to `COc1cc2c(cc1\C(C)=C/C=C/C(C)=C/C(=O)O)C(C)(C)CCC2(C)C`, the pEC50 in assay [6] was 8.05; in assay [7], 8.10; in [12], 7.40; in assay [2], 7.77; in assay [8] it was 8.30; in assay [11] it was 8.10. The pKi in assay [1] was 6.40; in assay [3], 8.70; in [9] it was 8.40; in [10], 8.70; in assay [4], 6.36; in assay [5], 6.51.
